Bioassay records deposited in PubChem by Broad Institute.
INS-1E GSIS act – GLuc luminescence reporter in INS-1E cells, primary screen for activators of glucose-dependent secretion of insulin. INS-1E GLuc reporter insulin secretion, 2-3 h. activation, % at 16.6 µM. actives 0.61% (n = 370,000). AID 743287, 2014;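 active = lowest replicate activation of at least 40%, so every replicate reaches that level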
CDK5 p35 inh – inhibitors of human CDK5/p35 kinase, primary screen, biochemical, single concentration | Cyclin-dependent kinase 5 (Homo sapiens) + Cyclin-dependent kinase 5 activator 1 (Homo … | Recombinant CDK5/p35, ADP-Glo luminescence, 60 min | inhibition, % at 10 µM | actives 0.01% (n = 330,000) | AID 488839, 2010;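 active = highest replicate inhibition of at least 50% and at least 75% of replicates reaching 50%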
PAX8 reporter – inhibitors of PAX8-driven TPO luciferase reporter, primary screen, RMG-I cells, single concentration | SteadyGlo, 24 h | inhibition, % at 12.6 µM | actives 1.2% (n = 360,000);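 active = mean replicate inhibition at least 60% with every replicate also reaching 60%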;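 note: luciferase light reporting Pax8 driven TPO promoter activity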
Cneo AK release – Cryptococcus neoformans cell lysis inducers, primary screen, AK release luminescence, single concentration; actives 0.2% (n = 360,000); C. neoformans lysis, adenylate kinase release luminescence, 4 h; normalised: neutral wells 0, clomiphene wells 100; lysis activity, % at 15 µM; AID 651654, 2012;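 active = mean lysis activity across replicates of at least 80%, whatever share of replicates individually reach that level; inactive = mean lysis activity below 80%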
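Signal: Adenylate kinase release luminescence | Assay system: Log-phase Cryptococcus neoformans yeast cells | Input: Cells at 5 × 10^6 per mL | Buffer or medium: Fresh YPD growth medium | Compound: Single dose | Schedule: Static 4 h at 37 °C with compound, 1 h detection | Controls: Clomiphene | Read-out: Luminescence rise reflecting yeast cell lysis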
HIV Env fusion – inhibitors of HIV-1 Env-driven cell-cell fusion, primary screen, HeLa-JRFL effector, CEM21 target cells, luciferase; inhibition, % at 12.3 µM; actives 1.1% (n = 360,000);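 active = mean replicate inhibition score of at least 50 and every replicate individually at or above 50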
dFosB act – activators of delta FosB homodimer, primary screen, biochemical, fluorescence polarization, TAMRA-CDK5 oligo, single point. purified delta FosB; percent of positive-control signal above neutral wells. activation, % at 25 µM. actives 0.99% (n = 340,000). AID 493131, 2011;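 active = mean activation above about 17%, with every replicate also reaching it, limit read from the data, passing the limit was not always enough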
Target sequence (P13346 whole entry, looked up): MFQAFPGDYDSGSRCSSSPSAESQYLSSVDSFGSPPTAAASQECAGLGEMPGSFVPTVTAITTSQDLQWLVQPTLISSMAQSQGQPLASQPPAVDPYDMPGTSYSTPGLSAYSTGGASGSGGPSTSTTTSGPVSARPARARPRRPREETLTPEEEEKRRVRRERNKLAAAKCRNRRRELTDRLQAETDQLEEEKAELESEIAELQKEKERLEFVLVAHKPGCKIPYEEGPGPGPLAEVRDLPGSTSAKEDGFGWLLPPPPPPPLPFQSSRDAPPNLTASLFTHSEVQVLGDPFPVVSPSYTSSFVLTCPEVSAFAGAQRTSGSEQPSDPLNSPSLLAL
Hits are given with their value. Shown are actives, neighbours in structure and some others; about 2.9% of the full set was active somewhere.

C[C@H]1CN([C@@H](C)CO)C(=O)c2cc(NC(=O)C3CCCCC3)ccc2O[C@H]1CN(C)Cc1ccncc1 was read as INS-1E GSIS act inactive, PAX8 reporter inactive, Cneo AK release inactive and HIV Env fusion inactive.
Screening CCCN(CCC)C(=O)c1cc2c(=O)n3cccc(C)c3nc2s1 returned INS-1E GSIS act inactive, CDK5 p35 inh inactive, PAX8 reporter inactive, Cneo AK release inactive, HIV Env fusion 58 and dFosB act inactive.
CO[C@H]1CN(C)C(=O)c2ccc(NS(=O)(=O)c3cccc(F)c3)cc2OC[C@H](C)N(C(=O)Cc2cccnc2)C[C@@H]1C was read as INS-1E GSIS act inactive and HIV Env fusion inactive.
For O=C(Cc1ccccc1)N[C@@H]1C=C[C@@H](CC(=O)N2CCCCC2)O[C@H]1CO the results were INS-1E GSIS act inactive, PAX8 reporter inactive, Cneo AK release inactive and HIV Env fusion inactive.
COc1ccc(-c2cc3cc(OC)c(OC)cc3cn2)cc1OC was read as INS-1E GSIS act inactive, CDK5 p35 inh inactive, PAX8 reporter inactive, HIV Env fusion inactive and dFosB act inactive.
CC(C)(C)OC(=O)NCCCC[C@H](NC(=O)c1[nH]cnc1C(=O)N[C@@H](Cc1ccccc1)C(=O)OC(C)(C)C)C(=O)OC(C)(C)C was read as CDK5 p35 inh inactive, PAX8 reporter 104, Cneo AK release inactive, HIV Env fusion inactive and dFosB act inactive.
`C[C@H]1CN([C@@H](C)CO)C(=O)c2ccccc2-c2ccccc2CO[C@@H]1CN(C)C(=O)[C@H]1CCCN1C` gave INS-1E GSIS act inactive, PAX8 reporter inactive, Cneo AK release inactive and HIV Env fusion inactive.
CC(=O)n1cc(N(C(=O)CCl)c2ccccc2)c2ccccc21 was read as INS-1E GSIS act inactive, CDK5 p35 inh inactive, PAX8 reporter 109, Cneo AK release inactive, HIV Env fusion inactive and dFosB act inactive.
`C[C@@H]1CN([C@@H](C)CO)C(=O)c2cc(NS(=O)(=O)c3ccccc3)ccc2O[C@@H](C)CCCCO[C@@H]1CN(C)C(=O)CCCN(C)C` gave INS-1E GSIS act inactive, PAX8 reporter inactive, Cneo AK release inactive and HIV Env fusion inactive.
`CC(C)c1cn(CC[C@H]2CC[C@@H](NS(=O)(=O)c3ccc(Cl)cc3)[C@H](CO)O2)nn1` gave INS-1E GSIS act inactive, PAX8 reporter inactive, Cneo AK release inactive and HIV Env fusion inactive.
For COCC(=O)Nc1ccc2c(c1)[C@@H]1C[C@@H](CC(=O)NCCN3CCCCC3)O[C@H](CO)[C@@H]1O2 the results were INS-1E GSIS act inactive, PAX8 reporter inactive, Cneo AK release inactive and HIV Env fusion inactive.
Screening Clc1cccc(Cc2c(-c3ccco3)nc3c4ccccc4ccn23)c1 returned PAX8 reporter inactive and HIV Env fusion inactive.
For COc1ccc(N(C(=O)c2snc(C(N)=O)c2N)C(C(=O)NC2CCCC2)c2ccco2)cc1 (stereo not given) the results were CDK5 p35 inh inactive, PAX8 reporter inactive, Cneo AK release inactive, HIV Env fusion inactive and dFosB act inactive.
For Cc1ccc2[nH]c(C)c(/C=C/c3cc[n+](C)cc3)c2c1 the results were INS-1E GSIS act inactive, CDK5 p35 inh inactive, PAX8 reporter 78, Cneo AK release inactive, HIV Env fusion 60 and dFosB act inactive.
C[C@@H]1CN([C@@H](C)CO)C(=O)c2cccc(NS(=O)(=O)c3cccs3)c2O[C@H]1CN(C)Cc1ccccc1 was read as INS-1E GSIS act inactive, PAX8 reporter inactive, Cneo AK release inactive and HIV Env fusion inactive.
COc1ccccc1OC(C)C(=O)Nc1nc(-c2ccc(S(=O)(=O)N3CCOCC3)cc2)cs1 (stereo not given) was read as CDK5 p35 inh inactive, Cneo AK release inactive, HIV Env fusion 59.8 and dFosB act inactive.
For COc1ccc(NC(=O)CN(C)C(=O)CNC(=O)c2sc3ccccc3c2Cl)cc1 the results were INS-1E GSIS act inactive, CDK5 p35 inh inactive, PAX8 reporter inactive, Cneo AK release inactive, HIV Env fusion inactive and dFosB act inactive.
Cc1ccc(-c2nn(-c3ccccc3)cc2/C=N/NC(=O)c2ccncc2)o1 was read as INS-1E GSIS act inactive, CDK5 p35 inh inactive, PAX8 reporter inactive, HIV Env fusion inactive and dFosB act 26.2.
`CCOC(=O)CSc1nc2ccccc2c(=O)n1CC1COc2ccccc2O1` (stereo not given) gave CDK5 p35 inh inactive, Cneo AK release inactive, HIV Env fusion 65 and dFosB act inactive.
For CC(C)(C)NC(=O)CSc1nc(-c2ccccc2)c(-c2ccccc2)[nH]1 the results were INS-1E GSIS act inactive, CDK5 p35 inh inactive, Cneo AK release inactive, HIV Env fusion 64 and dFosB act inactive.
For COc1ccc(S(=O)(=O)Nc2cccc3c2O[C@H](CN(C)C(=O)Nc2ccccc2)[C@@H](C)CN([C@@H](C)CO)C3=O)cc1 the results were INS-1E GSIS act inactive, PAX8 reporter inactive, Cneo AK release inactive and HIV Env fusion inactive.
CCCCCc1ccc(OCCCC[n+]2ccc(C)cc2)c(CCCCC)c1 was read as INS-1E GSIS act 109, CDK5 p35 inh inactive, PAX8 reporter 74, HIV Env fusion 55 and dFosB act inactive.
Screening COc1cc(Cl)c(NC2=CC(=O)C(=O)c3ccccc32)c(OC)c1 returned INS-1E GSIS act inactive, CDK5 p35 inh inactive, PAX8 reporter 94.9, Cneo AK release inactive and dFosB act inactive.
Screening Cc1cc(C)nc(NC(=O)/C=C/c2cccs2)c1 returned INS-1E GSIS act inactive, CDK5 p35 inh inactive, Cneo AK release inactive and dFosB act inactive.
`CCC(=O)Nc1ccc2c(c1)OC[C@H](C)N(CC1CCOCC1)C[C@H](C)[C@@H](OC)CN(C)C2=O` gave INS-1E GSIS act inactive and PAX8 reporter inactive.
COc1cc2c(cc1OC)C(c1c(Cl)cccc1Cl)=NCC2 was read as INS-1E GSIS act inactive, PAX8 reporter inactive and HIV Env fusion 60.
For COc1ccc(S(=O)(=O)N2CCCCN3[C@@H](CO)[C@H](c4ccc(C#CC(C)C)cc4)[C@@H]3C2)cc1 the results were INS-1E GSIS act inactive, PAX8 reporter 74 and Cneo AK release inactive.
C[C@H](O)[C@@H]1CN2CCc3ccc(-c4ccc5c(c4)OCO5)cc3[C@@H]2C[C@@H]1N(C)C(=O)c1cccc(Cl)c1 was read as INS-1E GSIS act 188, PAX8 reporter inactive and HIV Env fusion inactive.
COc1ccc(NC(=O)C2CC(=O)n3c(nc4ccccc43)N2)cc1 (stereo not given) was read as INS-1E GSIS act inactive, CDK5 p35 inh inactive, PAX8 reporter inactive, Cneo AK release inactive, HIV Env fusion inactive and dFosB act 34.
`CN1OC[C@@H]2CN(C(=S)Nc3cc(C(F)(F)F)cc(C(F)(F)F)c3)[C@H](c3ccccc3Br)C[C@@H]21` gave PAX8 reporter 83.8 and HIV Env fusion inactive.
Screening C[C@@H]1CN([C@H](C)CO)C(=O)Cc2cc(NC(=O)CCCCCC(=O)Nc3ccccc3N)ccc2O[C@H]1CN(C)Cc1ccc2c(c1)OCO2 returned INS-1E GSIS act inactive, PAX8 reporter inactive, Cneo AK release 92 and HIV Env fusion inactive.
